Reference: publication PMC5480654 (Cancer Growth and Metastasis, 2017)

Tests used:
[1] = Blood clearance of I125-labeled peptides; type: in vivo, mouse; conditions: calculated by the authors, stated in Discussion
Method in brief: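 Peptides were iodinated with I125 on iodination beads (1 bead per 50 µg peptide): I125 was preincubated with the beads for 5 min, then peptide in PBS was added for 15 to 20 min. Free label was removed on 1K-cutoff filters, and labeling efficiency was checked by TLC (85% methanol). Dosing was i.v. via the tail vein, with blood drawn from the opposite vein at 5, 30, 60 min, 3 h and 24 h (3 animals). Blood was weighed, gamma-counted and expressed as activity/g to derive half-life.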

breast cancer cells = assay: Cell proliferation in vitro; type: cell-based
WASF3 = conditions: in vitro; cited from earlier work
[2] = Biodistribution of I125-labeled peptides; type: in vivo, mouse
[3] = Tolerability in treated NSG mice; type: in vivo, mouse
MDA-MB-231 cells [4] = type: in vivo, mouse; conditions: 15 mg/kg ip every other day
Method in brief: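 Six-week-old female NSG mice, in groups of 4, received 2 × 10^6 cells (grown in RPMI with 5% FBS) into the fourth mammary fat pad. Tumors grew for 2 weeks before stapled peptide treatment began, given intraperitoneally every other day for 5 weeks, […]. Mice were then euthanized and the dissected tumors were weighed individually.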

MDA-MB-231 cells [5] = assay: Ki67 and CD31 staining of primary tumors; type: in vivo, mouse

FAM-PEG3-LEK*TNS* LAKIIRQL (sidechain bridge or staple) [WAHM1]
retention time in the blood system [1]: ~ 30 minutes | effect on cell proliferation (breast cancer cells): does not affect cell proliferation | phosphoactivation of WASF3 (WASF3): suppresses phosphoactivation of WASF3 | tumor uptake, WAHM1 compared with WANT3-v1 ([2]; I125-labeled Tyr-N-term versions, SPECT): significantly greater than for the WANT3-v1 peptide | radioactivity per gram of tissue (gamma counting) ([2]; I125-labeled peptide, organs and tumor isolated after 72 h): significant uptake in tumors after 72 hours | overall body weight at conclusion of treatment ([3]; 15 mg/kg ip every other day, 5 weeks): reduced | morbidity at the higher dose ([3]; 30 mg/kg ip every other day, after 2 weeks, dose discontinued): significant morbidity and weight loss | weight of the tumors at conclusion of treatment (MDA-MB-231 cells [4]; 5 weeks, vs control tumors): significant reduction | number of surface tumor nodules on the lungs (MDA-MB-231 cells [4]; 5 weeks, vs vehicle control): significant reduction in the number of surface tumor nodules | dissemination of tumor cells (bioluminescence imaging) (MDA-MB-231 cells [4]; after 5 weeks, vs DMSO vehicle): significant reduction in the observed extent of dissemination of tumor cells | Ki67 staining of primary tumors (proliferation potential) (MDA-MB-231 cells [5]; WAHM1-treated vs control mice, printed as 25% vs 22%, no significant difference): 25% | number and size of microvessels in the primary tumors (anti-CD31) (MDA-MB-231 cells [5]; after 5 weeks, vs vehicle alone): significant reduction after 5 weeks in the number and size of microvessels
